Each structure is given as a SMILES string.

This series can be described thus: Dissociation constant, pKa of the compound at pH 3 to 12 by UV spectroscopy. The series is classed as physicochemical. The method in brief:
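UV-spectrophotometric titration in microplate wells. 10 mM DMSO stock diluted into buffers to 0.2 mM final (0.1 mM if spectra saturated), 2% v/v DMSO. Buffers: acetate, phosphate, borax, glycine/NaOH, pH 3–12.6, ionic strength 0.1 M (KCl), 30 °C. Spectra read at 2 nm resolution. Total absorbance difference at two analytical wavelengths fitted against pH by nonlinear regression. Mean of ≥3 independent runs ± SD.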
In general, pKa refers to the negative logarithm of the acid dissociation constant. Read a high pKa as a group that holds its proton tightly. In the case of `O=[N+]([O-])c1c[nH]cn1`, the pKa was determined as 9.2.

The compound `CCON1CCN/C1=N\c1ccc(NC(=O)Nc2ccc(/N=C3\NCCN3OCC)cc2)cc1` yielded a pKa of 8.27.

With `O=C(Nc1ccc(/N=C2\NCCN2O)cc1)c1ccc(/N=C2/NCCN2O)cc1`, the pKa is 7.43.

Consider `CON1CCN/C1=N/c1ccc(C(=O)Nc2ccc(/N=C3\NCCN3OC)cc2)cc1`, for which the pKa was 7.27.

`CCON1CCN/C1=N/c1ccc(C(=O)Nc2ccc(/N=C3\NCCN3OCC)cc2)cc1` had a pKa of 7.34. The pKa values of the last two compounds are within 0.2 log units of each other.

Turning to `ON1CCN/C1=N/c1ccc(CCc2ccc(/N=C3\NCCN3O)cc2)cc1`, the pKa was 7.97.

In turn, `CON1CCN/C1=N/c1ccc(CCc2ccc(/N=C3\NCCN3OC)cc2)cc1` returned a pKa of 8.01.

Take `CCON1CCN/C1=N/c1ccc(CCc2ccc(/N=C3\NCCN3OCC)cc2)cc1`: the pKa came to 8.01.

Compound `CON1CCN/C1=N\c1ccc(NC(=O)Nc2ccc(/N=C3\NCCN3OC)cc2)cc1` came in with a pKa of 7.95.

As to `Cc1nc2ccccc2[nH]1`, the pKa came to 6.22.

On to `c1cc(NC2=NCCN2)ccc1CCc1ccc(NC2=NCCN2)cc1`, for which the pKa was 10.7.

Regarding `N=C(N)Oc1ccc(Oc2ccc(OC(=N)N)cc2)cc1`, the pKa worked out at 10.7.

`O=C(Nc1ccc(NC2=NCCN2)cc1)Nc1ccc(NC2=NCCN2)cc1` returned a pKa of 10.3.

`Clc1cccc(Cl)c1N=C1NCCN1` [CLONIDINE] returned a pKa of 8.14.

The compound `O=[N+]([O-])c1ccc(O)cc1` [P-NITROPHENOL] returned a pKa of 6.87.
